Source: PubChem
Only some compounds are listed: those with a hit (about 1.8% of all), similar ones and a draw of the others.
LEDGF integ inh = blocks HIV-1 LEDGF/p75-dependent DNA integration; TR-FRET IN-LEDGF/p75 DNA integration, Eu/Cy5; inhibition, % at 3.7 µM; 370,000 compounds, 0.64% hits; AID 743269;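 active means inhibition above the screen-wide mean plus 3 SD, cut at about 13% in these data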;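 further: signal is the Cy5 over europium emission ratio at 671 and 618 nm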
Casp6 inh = inhibitors of human caspase-6; P55212; purified caspase-6, Z-VEID-R110 cleavage fluorescence; 350,000 compounds, 0.53% hits; inhibition, % at 12.5 µM;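 active means mean inhibition across replicates at least about 35%, with every replicate also reaching that limit, limit read from the data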
NSD2 inh = NSD2 (human) methyltransferase inhibition; inhibition, % at 12.5 µM; 310,000 compounds, 0.54% hits; O96028; AID 743445; NSD2 peptide methylation, AlphaScreen, 120 min; in the data active means inhibition above about 50%
UHRF1 MBD2 ctr = blocks human UHRF1 binding to methylated DNA; UHRF1 binding to methylated oligo, TR-FRET; inhibition, % at 4.4 µM; 370,000 compounds, 0.75% hits; in the data active means inhibition above about 21%;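 further: UHRF1 SRA domain binding a hemimethylated CpG hairpin DNA probe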
Target sequence (Q96T88 whole entry, looked up, the tested form may be a part): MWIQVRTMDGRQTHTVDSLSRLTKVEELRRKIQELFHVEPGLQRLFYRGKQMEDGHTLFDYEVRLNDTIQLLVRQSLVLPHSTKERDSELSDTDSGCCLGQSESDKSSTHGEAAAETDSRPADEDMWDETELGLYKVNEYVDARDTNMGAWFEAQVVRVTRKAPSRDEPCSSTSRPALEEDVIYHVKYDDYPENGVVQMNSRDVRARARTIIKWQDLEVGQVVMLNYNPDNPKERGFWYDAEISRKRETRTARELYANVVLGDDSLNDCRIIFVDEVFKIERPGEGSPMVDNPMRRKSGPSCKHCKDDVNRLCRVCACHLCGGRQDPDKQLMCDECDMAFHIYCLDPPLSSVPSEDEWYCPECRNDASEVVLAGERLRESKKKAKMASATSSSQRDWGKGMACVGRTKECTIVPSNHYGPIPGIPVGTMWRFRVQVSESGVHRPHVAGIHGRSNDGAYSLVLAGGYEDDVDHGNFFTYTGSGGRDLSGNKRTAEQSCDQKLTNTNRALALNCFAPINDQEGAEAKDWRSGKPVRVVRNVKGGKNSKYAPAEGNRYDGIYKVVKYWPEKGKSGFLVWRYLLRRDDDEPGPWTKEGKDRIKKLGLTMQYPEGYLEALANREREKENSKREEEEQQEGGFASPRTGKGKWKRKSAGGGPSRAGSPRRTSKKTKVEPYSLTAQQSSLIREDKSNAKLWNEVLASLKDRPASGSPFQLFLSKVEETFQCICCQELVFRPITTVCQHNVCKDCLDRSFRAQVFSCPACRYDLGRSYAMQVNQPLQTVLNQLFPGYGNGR
TDP2 absorb = blocks human TDP2 phosphodiesterase activity; O95551; recombinant TDP2, T5PNP hydrolysis, p-nitrophenol absorbance 415 nm; inhibition, % at 12.8 µM; 370,000 compounds, 0.34% hits; AID 720702;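 active means inhibition above the mean of all tested compounds plus 3 SD, set per campaign, cut at about 25% in these data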
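Evaluation: % inhibition relative to enzyme-containing and enzyme-free wells. Material: recombinant human TDP2. Benchmarks: enzyme-free and DMSO wells. Timing: enzyme reaction with compound for 2 h at 37 °C. Compound dosing: 12.8 µM only. Measured by: p-Nitrophenol epi absorbance. Reagent: T5PNP substrate at 5 mM, a TopII-DNA adduct mimic. Replication: single well per compound.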
MBD2 inh = inhibitors of human MBD2 binding to methylated oligonucleotide | Q9UBB5 | TR-FRET | inhibition, % at 4.4 µM | 370,000 compounds, 0.31% hits; in the data active means inhibition above about 13%
IN multimer up = activates HIV-1 integrase multimerization in LEDGF counter-screen. shares compounds with LEDGF integ inh. TR-FRET HIV-1 integrase multimerization, biochemical. activation, % at 7.7 µM. 2,000 compounds, 17% hits. AID 1053131; in the data active means activation above about 8.9%
TRFRET interf = counter-screen for LEDGF/p75 integration inhibitors: TR-FRET optical interference | 2,000 tested, under 10 active | TR-FRET optical interference counterscreen, HIV-1 IN multimerization | AID 1053135 | shares compounds with LEDGF integ inh | inhibition, % at 7.7 µM;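 active means inhibition above the mean over all tested compounds plus 3 SD, which no compound reached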
IN-LEDGF confirm = confirmation of HIV-1 LEDGF/p75-dependent integration inhibitors. shares compounds with LEDGF integ inh. TR-FRET LEDGF/p75-dependent HIV-1 integration, biochemical. inhibition, % at 3.7 µM. 2,000 compounds, 36% hits. AID 1053136; in the data active means inhibition above about 14%
A number is an active result.

Screening O=C(NCCO)c1cccc2c1C(=O)c1ccccc1-2 returned LEDGF integ inh inactive, NSD2 inh inactive, UHRF1 MBD2 ctr inactive, TDP2 absorb inactive and MBD2 inh inactive.
`O=C(C[C@H]1C[C@@H]2c3cc(NC(=O)Nc4ccccc4F)ccc3O[C@@H]2[C@@H](CO)O1)NC1CCCCC1` gave Casp6 inh inactive.
CC(=O)N1CCN(c2ccc(NCc3cccc(C)c3)cc2)CC1 was read as LEDGF integ inh 14, Casp6 inh inactive, UHRF1 MBD2 ctr inactive, TDP2 absorb inactive, MBD2 inh inactive, IN multimer up inactive, TRFRET interf inactive and IN-LEDGF confirm inactive.
COc1ccc(CNC(=O)C[C@@H]2C[C@H]3c4cc(NC(=O)NC5CCCC5)ccc4O[C@H]3[C@@H](CO)O2)cc1 was read as Casp6 inh inactive.
Screening CCCCCCCCCCCCN1CCSCCS1(=O)=O returned LEDGF integ inh 21.6, Casp6 inh inactive, UHRF1 MBD2 ctr inactive, TDP2 absorb inactive, MBD2 inh inactive, IN multimer up inactive, TRFRET interf inactive and IN-LEDGF confirm inactive.
`CCOc1ccccc1N1CCN(Cc2ccc(OC)c(OC)c2OC)CC1` gave LEDGF integ inh inactive, NSD2 inh inactive, UHRF1 MBD2 ctr inactive, TDP2 absorb inactive and MBD2 inh inactive.
`COc1ccc(/C=N\NC(=O)c2cc(O)c(O)c(O)c2)cc1CN1CCN(c2ccc(F)cc2)CC1` gave LEDGF integ inh 20, NSD2 inh inactive, UHRF1 MBD2 ctr inactive, TDP2 absorb inactive, MBD2 inh inactive, IN multimer up 37, TRFRET interf inactive and IN-LEDGF confirm 38.
`O=C(CCc1ccc(O)cc1)c1c(O)cc(O)cc1O` gave LEDGF integ inh inactive, Casp6 inh inactive, UHRF1 MBD2 ctr inactive, TDP2 absorb inactive and MBD2 inh inactive.
Screening Cc1ccccc1S(=O)(=O)N1CCCCN2[C@H](CO)[C@H](c3ccc(-c4ccccc4)cc3)[C@H]2C1 returned Casp6 inh inactive.
`COc1cccc(-c2ccc3c(c2)[C@H]2[C@H](CCN2Cc2ccccc2OC)[C@H](CO)N3)c1` gave Casp6 inh inactive.
Screening Clc1ccc2nc(-c3ccccc3)c(Cc3ccccc3)n2c1 returned LEDGF integ inh 27.2, Casp6 inh inactive, UHRF1 MBD2 ctr inactive, TDP2 absorb inactive, MBD2 inh inactive, IN multimer up inactive, TRFRET interf inactive and IN-LEDGF confirm inactive.
For Nc1nc(COC(=O)C2CC(=O)N(Cc3ccccc3Cl)C2)nc(Nc2ccccc2)n1 (stereo not drawn) the results were LEDGF integ inh 18.4, Casp6 inh inactive, NSD2 inh inactive, UHRF1 MBD2 ctr inactive, TDP2 absorb inactive, MBD2 inh inactive, IN multimer up inactive, TRFRET interf inactive and IN-LEDGF confirm inactive.
For CC(C)NC(=O)Nc1ccc2c(c1)C(=O)N([C@@H](C)CO)C[C@@H](C)[C@@H](CN(C)C(=O)c1ccccc1)OCCCC[C@@H](C)O2 the results were Casp6 inh inactive.
Screening CCc1ccc(CN2CCC(CO)(CC3CCCCO3)CC2)o1 (stereo not drawn) returned LEDGF integ inh 13, Casp6 inh inactive, NSD2 inh inactive, UHRF1 MBD2 ctr inactive, TDP2 absorb inactive, MBD2 inh inactive, IN multimer up inactive, TRFRET interf inactive and IN-LEDGF confirm inactive.
N=C1/C(=C\c2coc3ccccc3c2=O)C(=O)N=C2SC=CN12 was read as LEDGF integ inh 15.2, Casp6 inh inactive, NSD2 inh inactive, UHRF1 MBD2 ctr inactive, TDP2 absorb inactive, MBD2 inh inactive, IN multimer up inactive, TRFRET interf inactive and IN-LEDGF confirm 26.5.
O=C(c1coc(=O)c(Br)c1)N1CCC(C(O)(c2ccccc2)c2ccccc2)CC1 was read as LEDGF integ inh inactive, Casp6 inh inactive, NSD2 inh inactive, UHRF1 MBD2 ctr inactive, TDP2 absorb inactive and MBD2 inh inactive.
`O=C(CNC(=O)c1ccco1)N/N=C/c1c[nH]c2ccccc12` gave LEDGF integ inh inactive, Casp6 inh inactive, NSD2 inh inactive, UHRF1 MBD2 ctr inactive, TDP2 absorb inactive and MBD2 inh inactive.
`Cc1onc(-c2c(Cl)cccc2Cl)c1-c1nc2cc(Cl)ccc2c(=O)o1` gave LEDGF integ inh 80.9, Casp6 inh inactive, NSD2 inh inactive, UHRF1 MBD2 ctr inactive, TDP2 absorb inactive, MBD2 inh inactive, IN multimer up inactive, TRFRET interf inactive and IN-LEDGF confirm inactive.
C=CCN=c1scc(-c2ccco2)n1/N=C/c1ccc(O)c(O)c1O was read as LEDGF integ inh 43.3, Casp6 inh inactive, NSD2 inh inactive, UHRF1 MBD2 ctr inactive, TDP2 absorb inactive, MBD2 inh inactive, IN multimer up inactive, TRFRET interf inactive and IN-LEDGF confirm 29.6.
CCOC(=O)NNC1CC(=O)N(c2ccccc2)C1=O (stereo not drawn) was read as LEDGF integ inh 18, Casp6 inh inactive, NSD2 inh inactive, UHRF1 MBD2 ctr inactive, TDP2 absorb inactive, MBD2 inh inactive, IN multimer up inactive, TRFRET interf inactive and IN-LEDGF confirm inactive.
Screening CCc1ccc(Nc2n[n+](C)c(-c3ccncc3)s2)cc1 returned LEDGF integ inh 42.2, Casp6 inh inactive, UHRF1 MBD2 ctr inactive, TDP2 absorb inactive, MBD2 inh inactive, IN multimer up inactive, TRFRET interf inactive and IN-LEDGF confirm inactive.
For CN(C)C(=O)[C@H]1[C@H](CO)[C@H]2Cn3c(ccc(C4=CCCC4)c3=O)[C@@H]1N2Cc1ccccn1 the results were Casp6 inh inactive.
`COc1ccc(C(C)(NC(C)=O)c2nc(-c3cccc(C(F)(F)F)c3)cs2)cc1` (stereo not drawn) gave LEDGF integ inh 16, Casp6 inh inactive, NSD2 inh inactive, UHRF1 MBD2 ctr inactive, TDP2 absorb inactive, MBD2 inh inactive, IN multimer up inactive, TRFRET interf inactive and IN-LEDGF confirm inactive.
`FC(F)(F)c1cccc(OCCOCCn2cncn2)c1` gave LEDGF integ inh 21, NSD2 inh inactive, UHRF1 MBD2 ctr inactive, TDP2 absorb inactive, MBD2 inh inactive, IN multimer up inactive, TRFRET interf inactive and IN-LEDGF confirm inactive.
